For one data set, the system named is CCRF-CEM. Nature of the data set: Concentration required to inhibit growth of CCRF-CEM cells in culture for 72 hr to 50% of control growth. It is filed as functional, cell-based. Particulars: Homo sapiens.
Data set [1] is described as follows: Antitumor activity in vivo against the 6C3HED lymphosarcoma dosed for 10 days at 300 mg/kg (ip dosing daily for 8 days). It is filed as functional. Particulars: Mus musculus, route intraperitoneal. Put shortly:
(§1)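 Tumor fragments (about 1–2 mm) implanted sc via trochar into a subaxillary site of syngeneic mice (C3H, C57BL/6, Balb/C or DBA/2) or Holtz rats. Groups were 7–10 randomized animals. Compound was suspended in 2.5% Emulphor in 0.9% saline and given orally by gavage or ip, usually from the day after implantation. Tumor volume versus untreated controls was measured one day after the final dose and reported as % inhibition. Scoring bands: +++ 95–100%, ++ 80–94%.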

Data set [2] in a line: Antitumor activity in vivo against the 6C3HED lymphosarcoma, dosed for 8 days at 300 mg/kg. The conditions noted are these: Mus musculus, 192 h.
The nature of data set [3]: Antitumor activity in vivo against the 6C3HED lymphosarcoma dosed for 10 days at 270 mg/kg. In kind it is functional. The conditions noted are these: Mus musculus, 192 h, in the assay text read “8 days” for “10 days”. Put shortly: as §1
Data set [4] in a line: Antitumor activity in vivo against the 6C3HED lymphosarcoma dosed for 10 days at 275 mg/kg. In kind it is functional. The conditions noted are these: Mus musculus, 192 h, in the assay text read “8 days” for “10 days”. In a few lines: as §1
For a further data set, the system named is L1210. The data set can be described thus: Antitumor activity in vivo and the activity was determined as percent increase in life span determined against L1210V-lymphocytic leukemia tumor cell lines. In kind it is functional, Mus musculus. Put shortly:
(§2)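 The ascites tumor inoculum of 1 × 10^6 cells was given ip to DBA/2 mice, and treatment started the next day. Compound was suspended in 2.5% Emulphor in 0.9% saline. Groups had 7–10 animals. %ILS = (MDD treated − MDD control)/MDD control × 100. Deaths before the control median day of death were counted as toxic. Values are optimal from at least two experiments.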

Data set [5] can be described thus: Tested on CA-755 mammary adenocarcinoma and percent inhibition was determined at 150 mg/kg dosage administered for 10 days intraperitoneally. Particulars: Mus musculus, CA-755, po, 240 h; in the assay text read “orally” for “intraperitoneally”. It is filed as functional. Put shortly:
as §1

The nature of data set [6]: Tested on X-5563 multiple myeloma and number of drug related deaths/total animals in treatment group was determined at 150 mg/kg dosage administered for 10 days orally; 3/10. The conditions noted are these: mouse, in vivo, po, 240 h.
A further data set has as its system CA-755. The data set can be described thus: Antitumor activity in vivo expressed as percent of inhibition in CA-755-mammary adenocarcinoma tumor cell line. It is filed as functional, Mus musculus. In a few lines: as §1
For data set [7], the system named is B16. The data set can be described thus: Antitumor activity in vivo and the activity was determined as percent increase in life span determined against B-16-melanoma (ascites) cell lines. It is filed as functional, Mus musculus. In a few lines:
as §2

For data set [8], the system named is Lewis lung carcinoma cell line. Nature of the data set: Antitumor activity in vivo expressed as percent of inhibition in Lewis-lung carcinoma cell line. It is filed as functional, Mus musculus. In a few lines: as §1
In a further data set the test system is X5563. The data set can be described thus: Antitumor activity in vivo expressed as percent of inhibition in X5563-plasma cell myeloma cell line. It is filed as functional, Mus musculus. In a few lines: as §1
The test system of the next data set is P388. The data set can be described thus: Antitumor activity in vivo and the activity was determined as percent increase in life span determined against P388-lymphocytic leukemia tumor cell lines. It is filed as functional, Mus musculus. In a few lines:
as §2

A further data set has as its system M-5 (Mus musculus). The data set can be described thus: Antitumor activity in vivo expressed as percent of inhibition in M-5-ovarian carcinoma cell line.
Data set [9] can be described thus: Tested on 6C3HED lymphosarcoma and percent inhibition was determined at 100 mg/kg dosage administered for 8 days intraperitoneally. It is filed as functional. Particulars: Mus musculus, ip, 192 h, route intraperitoneal. In a few lines:
as §1

In another data set the test system is YOSHIDA. The data set can be described thus: Antitumor activity in vivo expressed as percent of inhibition in Yoshida-sarcoma (rat) cell line. It is filed as functional. In a few lines: as §1
Data set [10] in a line: Tested on 6 C3 HED lymphosarcoma and number of drug related deaths/total animals in treatment group was determined at 200 mg/kg dosage administered for 10 days intraperitoneally; 1/10. It is filed as ADME, organism-based. Set-up: dose 200 mg/kg, route intraperitoneal. The conditions noted are these: mouse, in vivo, ip, 240 h.
Data set [11] in a line: Tested on 6 C3 HED lymphosarcoma and number of drug related deaths/total animals in treatment group was determined at 100 mg/kg dosage administered for 8 days intraperitoneally; 0/10. Set-up: dose 100 mg/kg, route intraperitoneal. In kind it is ADME, organism-based. Particulars: mouse, in vivo, ip, 192 h.
A further data set concerns C3H. The data set can be described thus: Antitumor activity in vivo expressed as percent of inhibition in C3H-mammary adenocarcinoma cell line. It is filed as functional, Mus musculus. Put shortly:
as §1

Data set [12] can be described thus: Tested on 6C3HED lymphosarcoma and percent inhibition was determined at 200 mg/kg dosage administered for 8 days intraperitoneally. It is filed as functional. Particulars: Mus musculus, po, 192 h, in the assay text read “orally” for “intraperitoneally”. Put shortly:
as §1

Another data set relates to 6C3HED. Nature of the data set: Antitumor activity in vivo expressed as percent of inhibition in 6C3HED-lymphosarcoma tumor cell line. In kind it is functional, Mus musculus. In a few lines:
as §1

The subject of data set [13] is B16. Nature of the data set: Antitumor activity in vivo expressed as percent of inhibition in B-16-melanoma (solid) cell line. It is filed as functional, Mus musculus. Put shortly: as §1
The nature of data set [14]: Tested on X-5563 multiple myeloma and number of drug related deaths/total animals in treatment group was determined at 100 mg/kg dosage administered for 10 days intraperitoneally; 1/7. In kind it is ADME, organism-based. Details: dose 100 mg/kg, route intraperitoneal. The conditions noted are these: mouse, in vivo, ip, 240 h.
Data set [15] in a line: Tested on X-5563 multiple myeloma and percent inhibition was determined at 100 mg/kg dosage administered for 10 days intraperitoneally. It is filed as functional. The conditions noted are these: Mus musculus, X5563, ip, 240 h, route intraperitoneal. In a few lines: as §1
Data set [16] can be described thus: Tested on 6C3HED lymphosarcoma and percent inhibition was determined at 200 mg/kg dosage administered for 10 days intraperitoneally. In kind it is functional. The conditions noted are these: Mus musculus, ip, 240 h, route intraperitoneal. Put shortly:
as §1

Data set [17] can be described thus: Tested on CA-755 mammary adenocarcinoma and percent inhibition was determined at 50 mg/kg dosage administered for 10 days intraperitoneally. It is filed as functional. Particulars: Mus musculus, CA-755, ip, 240 h, route intraperitoneal. Put shortly: as §1
Data set [18] can be described thus: Tested on 6C3HED lymphosarcoma and percent inhibition was determined at 50 mg/kg dosage administered for 8 days intraperitoneally. The conditions noted are these: Mus musculus, po, 192 h, in the assay text read “orally” for “intraperitoneally”. In kind it is functional. In a few lines:
as §1

A short description of data set [19]: Antitumor activity in vivo against the 6C3HED lymphosarcoma dosed for 8 days at 200 mg/kg. The conditions noted are these: Mus musculus, 192 h.
The test system of the next data set is P1534J. The data set can be described thus: Antitumor activity in vivo expressed as percent of inhibition in P1534J-lymphatic leukemia cell line. It is filed as functional, Mus musculus.
Data set [20] can be described thus: Tested on X-5563 multiple myeloma and percent inhibition was determined at 150 mg/kg dosage administered for 10 days intraperitoneally. It is filed as functional. Particulars: Mus musculus, X5563, po, 240 h; in the assay text read “orally” for “intraperitoneally”. Put shortly:
as §1

The nature of data set [21]: Tested on CA-755 mammary adenocarcinoma and percent inhibition was determined at 100 mg/kg dosage administered for 10 days intraperitoneally. The conditions noted are these: Mus musculus, CA-755, ip, 240 h, route intraperitoneal. It is filed as functional. In a few lines:
as §1

Data set [22] is described as follows: Tested on 6 C3 HED lymphosarcoma and number of drug related deaths/total animals in treatment group was determined at 50 mg/kg dosage administered for 8 days perorally; 3/10. It is filed as ADME, organism-based. Details: dose 50 mg/kg, route oral. Particulars: mouse, in vivo, po, 192 h.
Data set [23] can be described thus: Tested on 6 C3 HED lymphosarcoma and number of drug related deaths/total animals in treatment group was determined at 200 mg/kg dosage administered for 8 days perorally; 1/10. The conditions noted are these: mouse, in vivo, po, 192 h. It is filed as ADME, organism-based. Set-up: dose 200 mg/kg, route oral.
A further data set deals with Colon 26. The data set can be described thus: Antitumor activity in vivo expressed as percent of inhibition in C-26-colon carcinoma cell line. It is filed as functional, Mus musculus. Put shortly: as §1
A short description of data set [24]: Antitumor activity in vivo against the 6C3HED lymphosarcoma dosed for 10 days at 600 mg/kg. In kind it is functional. The conditions noted are these: Mus musculus, 192 h, in the assay text read “dosed for 8 days” for “dosed for 10 days”. Put shortly:
as §1

The nature of data set [25]: Antitumor activity in vivo against the 6C3HED lymphosarcoma dosed for 10 days at 225 mg/kg. It is filed as functional. The conditions noted are these: Mus musculus, 192 h, in the assay text read “8 days” for “10 days”. In a few lines: as §1
A short description of data set [26]: Antitumor activity in vivo against the 6C3HED lymphosarcoma dosed for 10 days at 300 mg/kg (intraperitoneal dosing for 8 days). In kind it is functional. The conditions noted are these: Mus musculus, ip. Put shortly:
as §1

Each structure is given as a SMILES string. Values after ≈ are worked out from the molar mass of the structure shown.

`Cc1ccc(S(=O)(=O)/N=C(\S)Nc2ccc(Cl)cc2)cc1` returned an IC50 with CCRF-CEM of 12.9 µg/mL (≈ 37.8 µM). Moreover, the inhibition in vivo at 300 mg/kg in [1] came to 45%; in data set [2], 35%.

Consider `O=C(Nc1cccc(C(F)(F)F)c1)NS(=O)(=O)c1ccc([N+](=O)[O-])cc1`, for which testing at 270 mg/kg in [3] gave an inhibition in vivo of 20%. The compound also had an IC50 in the data set with CCRF-CEM of over 20 µg/mL.

With `Cc1ccc(S(=O)(=O)NC(=O)Nc2ccccc2)cc1`, the inhibition in vivo at 275 mg/kg in [4] stood at 44%. This compound also gave an IC50 in the data set with CCRF-CEM of over 20 µg/mL.

On to `Cc1ccc(S(=O)(=O)NC(=O)Nc2ccc(C(F)(F)F)cc2)cc1`, for which the Increase in life-span in the data set on L1210, in the data set on B16 [7] and in the data set with P388 was under 50% each time. Further, the inhibition in vivo at 150 mg/kg in data set [5] stood at 94%; in data set [20], 77%. Further, the Toxic/total in data set [6] turned out to be 3; in [10] it was 1; in [11] it was 0; in [14], 1; in [22] it was 3; in data set [23], 1. In addition, the Inhibition is on record as 94% in the data set on CA-755; 79% in data set [8]; 79% with X5563; 94% in the data set with M-5 (Mus musculus); 94% in the data set with YOSHIDA; 94% with C3H. The Inhibition is 100% with 6C3HED, under 60% with B16 [13], 100% in the data set on P1534J and 94% in the data set on Colon 26. For the same compound, the inhibition in vivo at 100 mg/kg came to 81% in [9], 64% in data set [15] and 13% in [21]. Further, the inhibition in vivo at 200 mg/kg in data set [12] amounted to 100%; in [16] it was 49%; in data set [19], 100%. Also, the IC50 in the data set with CCRF-CEM stood at 5.3 µg/mL (≈ 14.8 µM). For the same compound, the inhibition in vivo at 50 mg/kg in [17] came out at 87%; in data set [18] it was 84%.

For the compound `CCCCNC(=O)NS(=O)(=O)c1ccc(C)cc1` [TOLBUTAMIDE], the inhibition in vivo at 600 mg/kg in data set [24] is 45%.

`O=C(Nc1ccccc1)NS(=O)(=O)c1ccccc1` displayed an inhibition in vivo at 225 mg/kg in [25] of 35%. Also, the IC50 in the data set on CCRF-CEM was over 20 µg/mL.

In the data set on CCRF-CEM, `O=C(NC(=O)c1ccccc1)Nc1ccc(Cl)cc1` had an IC50 of over 20 µg/mL. Moreover, the results for the inhibition in vivo at 300 mg/kg in data set [26] and in [2] were 0% and 7%, respectively.

The IC50 is the concentration that inhibits the measured activity by half. A lower IC50 goes with greater potency. In general, inhibition in vivo refers to the share of the control response that was lost under treatment. Usually Inhibition stands for the share of the control response that was lost under treatment.
